From ChEMBL document CHEMBL1152903, “Synthesis and activity of N-oxalylglycine and its derivatives as Jumonji C-domain-containing histone lysine demethylase inhibitors” (Bioorg Med Chem Lett, 2009)
The source made the active and inactive calls. The rule behind the calls is not given here.

Key:
[1] = target: T1, Lysine-specific demethylase 4C (Homo sapiens) (UniProt Q9H3R0); test: Inhibition of JMJD2C-mediated H3K9 demethylation in human 293T cells at 2.5 mM; format: cell-based
T1 sequence (whole entry): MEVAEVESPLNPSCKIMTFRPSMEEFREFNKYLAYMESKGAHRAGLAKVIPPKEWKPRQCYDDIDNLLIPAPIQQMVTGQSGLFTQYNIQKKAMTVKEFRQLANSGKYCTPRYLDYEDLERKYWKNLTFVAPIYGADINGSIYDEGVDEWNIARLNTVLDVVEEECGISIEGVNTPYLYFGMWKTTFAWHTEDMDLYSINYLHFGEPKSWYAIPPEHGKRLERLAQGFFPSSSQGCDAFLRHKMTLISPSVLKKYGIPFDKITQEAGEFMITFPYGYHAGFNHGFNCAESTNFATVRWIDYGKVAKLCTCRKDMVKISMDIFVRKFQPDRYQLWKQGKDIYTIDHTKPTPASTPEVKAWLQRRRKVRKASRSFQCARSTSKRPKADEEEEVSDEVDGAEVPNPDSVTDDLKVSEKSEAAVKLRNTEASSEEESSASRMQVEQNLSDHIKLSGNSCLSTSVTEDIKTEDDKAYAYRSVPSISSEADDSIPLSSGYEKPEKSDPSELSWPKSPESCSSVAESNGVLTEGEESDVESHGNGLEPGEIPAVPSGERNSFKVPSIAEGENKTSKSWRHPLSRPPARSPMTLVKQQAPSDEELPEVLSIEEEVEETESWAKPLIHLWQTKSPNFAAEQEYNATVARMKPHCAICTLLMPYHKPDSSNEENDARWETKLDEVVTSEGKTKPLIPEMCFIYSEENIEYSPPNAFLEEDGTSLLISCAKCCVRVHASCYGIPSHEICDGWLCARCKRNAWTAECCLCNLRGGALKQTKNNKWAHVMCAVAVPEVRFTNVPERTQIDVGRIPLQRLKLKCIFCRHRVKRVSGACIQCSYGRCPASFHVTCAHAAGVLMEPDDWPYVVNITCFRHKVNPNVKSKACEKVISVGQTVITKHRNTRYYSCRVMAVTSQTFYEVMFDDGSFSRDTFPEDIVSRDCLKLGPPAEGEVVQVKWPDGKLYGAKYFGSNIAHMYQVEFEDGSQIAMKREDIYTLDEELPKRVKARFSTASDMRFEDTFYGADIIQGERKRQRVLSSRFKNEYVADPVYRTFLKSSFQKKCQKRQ
Method in brief: (§1)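 293T cells were transfected with or without Flag-JMJD2C by calcium phosphate coprecipitation; the precipitate was washed off with PBS after 12 h. Cells were grown 12 h in DMEM + 10% FCS under 10% CO₂, then for 24 h in fresh medium containing inhibitor in DMSO or 1% DMSO. Lysates were boiled in Laemmli buffer and histone methylation was assessed by Western blotting.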

[2] = target: T1, Lysine-specific demethylase 4C (Homo sapiens); test: Inhibition of JMJD2C-mediated H3K36 demethylation in human 293T cells at 2.5 mM; format: cell-based; method in brief: as §1
[3] = target: Lysine-specific demethylase 4C (Homo sapiens) (UniProt Q9H3R0); test: Inhibition of JMJD2-mediated H3K9 demethylation in human 293T cells at 2.5 mM
[4] = target: Lysine-specific demethylase 4C (Homo sapiens) (UniProt Q9H3R0); test: Inhibition of JMJD2-mediated H3K36 demethylation in human 293T cells at 2.5 mM
[5] = target: T2, Lysine-specific demethylase 4D (Homo sapiens) (UniProt Q6B0I6); test: Inhibition of JMJD2D-mediated H3K9 demethylation activity at 3 mM
T2 sequence (whole entry): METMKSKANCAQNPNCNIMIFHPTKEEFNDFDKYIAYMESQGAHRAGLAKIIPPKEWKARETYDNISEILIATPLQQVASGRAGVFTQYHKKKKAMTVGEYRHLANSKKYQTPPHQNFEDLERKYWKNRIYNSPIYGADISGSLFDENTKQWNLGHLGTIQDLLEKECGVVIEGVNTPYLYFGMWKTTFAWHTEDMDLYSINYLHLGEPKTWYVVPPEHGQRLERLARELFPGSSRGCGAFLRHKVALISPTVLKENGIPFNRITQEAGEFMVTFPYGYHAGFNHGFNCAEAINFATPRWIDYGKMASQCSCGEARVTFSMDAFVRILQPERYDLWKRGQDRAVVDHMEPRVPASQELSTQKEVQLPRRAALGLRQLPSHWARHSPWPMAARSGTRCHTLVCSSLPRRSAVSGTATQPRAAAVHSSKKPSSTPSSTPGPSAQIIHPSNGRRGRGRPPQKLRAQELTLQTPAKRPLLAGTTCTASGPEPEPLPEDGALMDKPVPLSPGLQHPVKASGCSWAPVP
Method in brief: (§2)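 Full-length GST-JMJD2D, expressed in E. coli and purified on glutathione-agarose, was incubated with histones, α-ketoglutarate, 2 mM ascorbate and 0.2 mM (NH₄)₂Fe(SO₄)₂ in 50 mM Hepes pH 7.4 with 50 mM NaCl and 50 mM KCl. Inhibitor in DMSO, or DMSO alone, was present for 2 h at 37 °C. H3K9me₃ was detected by Western blot with ECL, with H4K20me₁ as a control.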

[6] = target: T1, Lysine-specific demethylase 4C (Homo sapiens); test: Inhibition of JMJD2C-mediated H3K9 demethylation activity at 3 mM
Method in brief: (§3)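 GST fusions of JMJD2A (aa 2–350) or JMJD2C (aa 2–352), made in E. coli and purified on glutathione-agarose. Each was incubated with histones in 50 mM Hepes pH 7.4, 50 mM NaCl, 50 mM KCl, 2 mM ascorbate, 0.2 mM (NH₄)₂Fe(SO₄)₂ and α-ketoglutarate, with inhibitor in DMSO or DMSO alone, 1 h at 37 °C. Read-out was anti-H3K9me₃ Western blot with ECL; H4K20me₁ served as a control.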

[7] = target: T3, Lysine-specific demethylase 4A (Homo sapiens) (UniProt O75164); test: Inhibition of JMJD2A-mediated H3K9 demethylation activity at 3 mM; method in brief: as §3
T3 sequence (whole entry): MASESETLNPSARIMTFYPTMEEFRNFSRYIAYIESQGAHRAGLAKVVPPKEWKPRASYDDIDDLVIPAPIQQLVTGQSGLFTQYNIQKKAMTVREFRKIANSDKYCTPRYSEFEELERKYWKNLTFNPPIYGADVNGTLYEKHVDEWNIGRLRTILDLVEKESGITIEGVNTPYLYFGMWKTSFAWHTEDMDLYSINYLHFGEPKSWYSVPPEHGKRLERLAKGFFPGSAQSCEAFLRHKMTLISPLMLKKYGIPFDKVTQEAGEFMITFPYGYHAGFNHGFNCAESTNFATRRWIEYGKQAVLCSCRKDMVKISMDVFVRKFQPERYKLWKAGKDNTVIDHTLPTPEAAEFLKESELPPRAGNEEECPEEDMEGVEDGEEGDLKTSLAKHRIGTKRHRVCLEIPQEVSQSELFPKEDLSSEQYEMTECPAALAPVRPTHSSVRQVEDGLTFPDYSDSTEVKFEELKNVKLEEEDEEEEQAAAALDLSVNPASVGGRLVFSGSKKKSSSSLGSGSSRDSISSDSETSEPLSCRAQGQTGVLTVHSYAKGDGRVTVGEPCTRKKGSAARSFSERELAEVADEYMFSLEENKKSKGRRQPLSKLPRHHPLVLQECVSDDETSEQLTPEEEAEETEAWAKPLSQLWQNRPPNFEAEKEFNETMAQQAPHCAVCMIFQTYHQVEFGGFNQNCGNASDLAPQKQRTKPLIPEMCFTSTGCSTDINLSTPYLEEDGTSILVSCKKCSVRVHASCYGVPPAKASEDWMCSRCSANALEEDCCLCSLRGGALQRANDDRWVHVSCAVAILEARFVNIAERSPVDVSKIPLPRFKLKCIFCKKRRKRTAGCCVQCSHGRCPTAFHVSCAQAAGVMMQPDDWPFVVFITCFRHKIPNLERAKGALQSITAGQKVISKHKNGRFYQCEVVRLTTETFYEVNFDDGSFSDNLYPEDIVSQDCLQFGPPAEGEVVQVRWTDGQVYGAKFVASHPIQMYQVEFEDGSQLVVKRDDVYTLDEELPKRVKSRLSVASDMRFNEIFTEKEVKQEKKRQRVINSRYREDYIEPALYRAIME

[8] = target: T3, Lysine-specific demethylase 4A (Homo sapiens); test: Inhibition of JMJD2A-mediated H3K9 demethylation activity at 1 mM; method in brief: as §3
[9] = target: T1, Lysine-specific demethylase 4C (Homo sapiens); test: Inhibition of JMJD2C-mediated H3K9 demethylation activity at 1 mM; method in brief: as §3
[10] = target: T1, Lysine-specific demethylase 4C (Homo sapiens); test: Inhibition of JMJD2C-mediated H3K36 demethylation in human 293T cells at […]; format: cell-based; method in brief: as §1
[11] = target: T1, Lysine-specific demethylase 4C (Homo sapiens); test: Inhibition of JMJD2C-mediated H3K9 demethylation in human 293T cells at […]; format: cell-based; method in brief: as §1
[12] = target: T2, Lysine-specific demethylase 4D (Homo sapiens); test: Inhibition of JMJD2D-mediated H3K9 demethylation activity at 1 mM; method in brief: as §2

Row | Histone_modification [1] | Histone_modification [2] | Histone_modification [3] | Histone_modification [4] | Histone_modification [5] | Histone_modification [6] | Histone_modification [7] | Histone_modification [8] | Histone_modification [9] | Histone_modification [10] | Histone_modification [11] | Histone_modification [12] | SMILES
1 | Active | Active | Active | Active | – | – | – | – | – | – | – | – | COC(=O)CNC(=O)C(=O)OC
2 | – | – | – | – | Active | Active | Active | inactive | inactive | – | – | – | CN(C)c1cccc(CN(CC(=O)O)C(=O)C(=O)O)c1
3 | inactive | inactive | Active | – | – | – | – | – | – | – | – | – | COC(=O)CN(Cc1ccc(N(C)C)cc1)C(=O)C(=O)OC
4 | – | – | – | – | – | – | – | – | – | inactive | inactive | – | COC(=O)CCC(=O)OC
5 | – | – | – | – | Active | Active | Active | Active | Active | – | – | Active | O=C(O)CNC(=O)C(=O)O
6 | – | – | – | – | Active | Active | Active | inactive | inactive | – | – | Active | CN(C)c1ccc(CN(CC(=O)O)C(=O)C(=O)O)cc1
7 | – | – | – | – | Active | Active | Active | inactive | inactive | – | – | Active | CN(C)c1ccc(CCN(CC(=O)O)C(=O)C(=O)O)cc1
8 | – | – | – | – | – | Active-partial | Active-partial | inactive | inactive | – | – | Active | CN(C)c1ccc(CCCN(CC(=O)O)C(=O)C(=O)O)cc1
